Assay results of several laboratories.
Protocols differ between the studies behind these lines.
Target: Serine/threonine-protein kinase STK11 (STK11, Homo sapiens, UniProt Q15831)
Residues used in one study (Q15831 1-433): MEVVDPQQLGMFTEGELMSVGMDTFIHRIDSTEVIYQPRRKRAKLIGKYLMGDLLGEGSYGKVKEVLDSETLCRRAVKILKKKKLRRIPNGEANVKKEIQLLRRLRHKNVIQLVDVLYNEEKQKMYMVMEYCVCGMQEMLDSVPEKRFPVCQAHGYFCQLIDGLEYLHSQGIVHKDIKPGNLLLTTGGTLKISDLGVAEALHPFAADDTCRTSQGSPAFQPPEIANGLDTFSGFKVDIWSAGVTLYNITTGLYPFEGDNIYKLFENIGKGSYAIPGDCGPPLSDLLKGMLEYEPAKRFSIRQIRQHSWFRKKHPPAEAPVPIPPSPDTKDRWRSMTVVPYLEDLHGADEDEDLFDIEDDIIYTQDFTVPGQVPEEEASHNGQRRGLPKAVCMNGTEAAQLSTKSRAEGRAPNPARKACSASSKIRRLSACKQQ

Structure (SMILES) | assay | conditions | endpoint | result
O=C(Nc1cnn(-c2csc(C(=O)NC3COC3)c2)c1)Nc1ccccc1Cl | enzyme activity, inhibitor | 5 µM | remaining activity | 118%
CCN(CC)CCNC(=O)c1c(C)[nH]c(/C=C2\C(=O)Nc3ccc(F)cc32)c1C | enzyme activity, inhibitor | 10 µM | inhibition | 3%
CNC(=O)c1cc(Oc2ccc(NC(=O)Nc3ccc(Cl)c(C(F)(F)F)c3)cc2)ccn1 | cell-free assay | 0.5 µM | remaining signal | 104%
CN(c1nccc(-c2cnn3ncccc23)n1)C1CC1 | cell-free assay | 1 µM | remaining signal | 100%
CN(c1ccnc(CNc2nc(Nc3ccc4c(c3)CC(=O)N4)ncc2C(F)(F)F)n1)S(C)(=O)=O | cell-free assay, competition with immobilised ligand | 1 µM | remaining binding | 72%
Oc1cccc(-c2nc(N3CCOCC3)c3oc4ncccc4c3n2)c1 | enzyme activity, inhibitor | 10 µM | remaining activity | 62%
COc1cc(/C=C/C(=O)CC(=O)/C=C/c2ccc(O)c(OC)c2)ccc1O | enzyme activity, inhibitor | 1 µM | activity vs control | 95%
O=c1nc(-c2ccccn2)sc2ccccc12 | binding, competition with immobilised ligand | 1 µM | remaining binding | 79%
CC(C)(O)[C@H]1CC[C@H](Nc2ccc3ncc(-c4cccc(C(F)(F)F)c4)n3n2)CC1 | enzyme activity, inhibitor | 1 µM | remaining activity | 90.5%
CS(=O)(=O)c1cc(C2(NC(=O)c3cncc4c3cnn4-c3ccc(F)cc3)CC2)ccn1 | cell-free assay, competition with immobilised ligand | 1 µM | remaining binding | 100%
FC(F)(F)Oc1cccc(-c2cnc3ccc(-c4ccncc4)nn23)c1 | enzyme activity, inhibitor, radiometric | 1 µM | activity vs control | 89%
Cc1ccc(NC(=O)c2ccc(C)c(C(F)(F)F)c2)cc1C#Cc1nn(C2CCC(O)CC2)c2ncnc(N)c12 (stereo not shown) | cell-free assay | 10 µM | remaining signal | 94%
COc1cc(Nc2cnc(C#N)c(O[C@H](C)CN(C)C)n2)ncc1-c1cnn(C)c1 | enzyme activity, inhibitor, radiometric | 10 µM | remaining activity | 64%
FC(F)c1nc2ccccc2n1-c1nc(N2CCOCC2)nc(N2CCOCC2)n1 | enzyme activity, inhibitor | 10 µM | remaining activity | 103%
O=C1Nc2ccc(Cl)cc2C1=Cc1cc(Cl)c(O)c(Cl)c1 | cell-free assay | 0.5 µM | remaining signal | 93.1%
Cc1cc(-n2nc(Cc3cc(F)cc(C(F)(F)F)c3)nc2C)ccc1C(N)=O | cell-free assay, competition with immobilised ligand | 1 µM | remaining binding | 100%
Cc1ccc(Nc2nccc(N(C)c3ccc4c(C)n(C)nc4c3)n2)cc1S(N)(=O)=O | enzyme activity, inhibitor | 10 µM | inhibition | -2%
N#CC1(c2ccccn2)CCN(Cc2cc(C(=O)N3CCCC3)c(=O)n3ccccc23)CC1 | cell-free assay, competition with immobilised ligand | 1 µM | remaining binding | 77%
Nc1ncnc2occ(-c3ccc(NC(=O)Nc4cc(C(F)(F)F)ccc4F)cc3)c12 | cell-free assay, inhibitor | 20 µM | remaining signal | 99%
CCC(=O)N[C@H]1CC[C@@H](C(=O)N(C)c2ccc(-c3nc4ccccc4o3)cc2)C1 | cell-free assay, competition with immobilised ligand | 1 µM | remaining binding | 100%
Cc1sc(C(=O)NC2COC2)cc1-n1cc(NC(=O)Nc2c(F)cccc2Cl)cn1 | enzyme activity, inhibitor | 10 µM | remaining activity | 97.6%
CC(=O)N1CCC(c2ccc(C(=O)NC3=NCCN3)cc2C(F)(F)F)CC1 | cell-free assay, competition with immobilised ligand | 1 µM | remaining binding | 71%
O=C1NC(=O)c2cc(Nc3ccc(F)cc3)c(Nc3ccc(F)cc3)cc21 | cell-free assay | 0.5 µM | remaining signal | 98.2%
CCS(=O)(=O)c1cc2cc(C[C@](O)(CC(C)(C)c3ccc(F)cc3C(N)=O)C(F)(F)F)[nH]c2cn1 | cell-free assay, competition with immobilised ligand | 1 µM | remaining binding | 100%
COc1cc(Cl)c(C(=O)N[C@@H](CN[C@H]2CC[C@@H](N)CC2)Cc2ccc(C#N)cc2)cc1-c1ccc(CN[C@H](C)c2ccc(C)cc2)o1 | enzyme activity, inhibitor | 1 µM | remaining activity | 101%
